From ChEMBL document CHEMBL4513216, “Probing the Open Global Health Chemical Diversity Library for Multistage-Active Starting Points for Next-Generation Antimalarials” (ACS Infect Dis, 2020) come the findings set out here.

Molecules are shown by their SMILES.

The data set can be described thus: Toxicity liver stage against HepG2, at 10uM. Format: cell-based. Further details: test concentration 10 uM, cell line HepG2-A16-CD81EGFP. The note with it: human, HepG2-A16-CD81EGFP cells; read-out: INHIBITION
In outline: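 Uninfected HepG2-A16-CD81EGFP cells, 3 × 10^3 per well, 1536-well, plated on prespotted compound at 10 μM final, parasite-free screening media added to match infected plates; puromycin 10 μM positive, DMSO 0.5% negative; run in parallel with 48 h PbLuc assay at 37 °C, 5% CO2; viability by CellTiter-Glo luminescence, normalized to controls.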
As to `Cc1nc2cc(C(=O)N(CCC#N)CC3CCCO3)ccc2[nH]1` (configuration not stated), the cytotoxicity at 10 µM is -0.58%. Take `CS(=O)(=O)NCC1CCN(C(=O)Oc2ccccc2)CC1`: the cytotoxicity at 10 µM was -151%. For `COCC1CN(Cc2ccsc2)Cc2cnn(C)c21` (configuration not stated), the cytotoxicity at 10 µM came out at 5.58%.

On to `COCC(C)(O)CNC(=O)COc1ccccc1OC` (configuration not stated), for which the cytotoxicity at 10 µM was -12.2%.

As for `O=C(c1ccc(=O)[nH]n1)N1CC(c2nc(Cc3ccccc3)no2)C1`, the cytotoxicity at 10 µM is -19.3%. As to `O=S(=O)(NCC1(O)CCOc2ccccc21)c1ccc(Br)s1` (configuration not stated), the cytotoxicity at 10 µM is 1.43%. As to `Cc1ccoc1C(=O)N1CCO[C@H]2[C@H](OCC3CCOCC3)CC[C@@H]21`, the cytotoxicity at 10 µM was -6.42%. Regarding `CC(C)CC(=O)N1CCN(C(=O)N(C)C)CC2(CC(=O)N(C)C2)C1` (configuration not stated), the cytotoxicity at 10 µM is -20.3%. Take `CCCn1cc(C(=O)n2nc(C)cc2C)c(S(=O)(=O)N2CCSCC2)n1`: the cytotoxicity at 10 µM is -10.1%. As for `CN(C)[C@@H]1CN(C(=O)c2cc3cccc(F)c3[nH]2)C[C@H]1O`, the cytotoxicity at 10 µM was -1.49%.

Regarding `CC(C)NC(=O)C1(Cc2ccccc2-c2cncnc2)CCCNC1` (configuration not stated), the cytotoxicity at 10 µM was 3.67%. The value for `O=C(O)c1cccc(CN2CCCC(Cc3ccn[nH]3)C2)c1` (configuration not stated) was 5.39%. With `Cc1cc(C)n(C2CCN(S(C)(=O)=O)CC2)n1`, the cytotoxicity at 10 µM is 15.7%. The same measure for `c1ccc2ncc(CC3CCNCC3)cc2c1`: 1.8%. Take `COCC(=O)NC(CC(C)C)c1nc2cccnc2n1C` (configuration not stated): the cytotoxicity at 10 µM was determined as 15.2%.

As to `CNC(=O)c1cnc(C)nc1CCNC(=O)CCc1ccccc1`, the cytotoxicity at 10 µM was -0.0555%.

`O=C(N[C@@H]1CC[C@@H](N2CCCC2)[C@@H]1O)c1cc2cccc(F)c2[nH]1`: the cytotoxicity at 10 µM came to 2.91%. The value for `Cc1nc(O)c2nnn(C[C@H]3CCCN3C(=O)c3ccccc3C)c2n1` was -7.36%; that for `Cc1ccc(C)c(CC(=O)NC2CCCS(=O)(=O)C2)c1` (configuration not stated) was -7.52%.

Turning to `CC(NCc1cccc(COC2CCCC2)c1)c1cnn(C)c1` (configuration not stated), the cytotoxicity at 10 µM is 4.34%. On to `CN(c1nc(Cn2cc(Br)ccc2=O)cs1)C1CC1`, for which the cytotoxicity at 10 µM worked out at 8.34%. Consider `CN1CCN(C(=O)C2(S(C)(=O)=O)CCCC2)Cc2ccccc21`, for which the cytotoxicity at 10 µM was -4.96%. As to `CCn1nc2c(cc1=O)CN(CCOc1cccc(C#N)c1)CC2`, the cytotoxicity at 10 µM came to 4.67%. On to `CNC(=O)c1cc(NC(=O)NC2CC2)ccc1F`, for which the cytotoxicity at 10 µM stood at 5.13%. The value for `CCCOC1CCCN(C(=O)c2ccnc(N3CCN(C)CC3)c2)C1` (configuration not stated) was -5.7%; that for `O=C(N1CCc2ccccc2CC1)C1(O)Cc2ccccc2C1` was 10.8%. The same measure for `Cc1ccc(NC2CCN(C(=O)CCCc3ccccn3)CC2)nn1`: 16.4%; for `Cc1cccc(CS(=O)(=O)c2nnc(N3CCOCC3)s2)c1`: -3.48%. As for `Cc1cn2c(n1)CCC(NC(=O)COCCOc1ccccc1)C2` (configuration not stated), the cytotoxicity at 10 µM was -4.44%.

Regarding `O=C(CN1CCN(c2ccnc3c(F)ccc(F)c23)CC1)NC1CC1`, the cytotoxicity at 10 µM is -1.12%. For `CC(NCCN1CCN(C(=O)C2CCCC2)CC1)c1nccs1` (configuration not stated), the cytotoxicity at 10 µM is -0.513%.

As for `Cc1cc(Cl)ccc1NCc1cnn(C2CCS(=O)(=O)C2)c1` (configuration not stated), the cytotoxicity at 10 µM was 6.51%. The value for `Cc1cnc(-c2nc(-c3cccc(CN4CCOCC4)c3)no2)cn1` was -4.21%; that for `CC(C)c1nnc(CN(C)C(c2ccccc2)c2ccc(F)cc2)o1` (configuration not stated) was 15.5%; that for `CC(=O)N1CCCN(C(=O)c2ccc(Sc3ccccn3)cc2)CC1` was 10.9%.

On to `Cc1cc(OC(F)F)c(C(=O)N2CCC(N(C)C)CC2)s1`, for which the cytotoxicity at 10 µM stood at 6.9%. The same measure for `CC(CNC1CCN(Cc2ccncc2)CC1)c1ccc(F)cc1F` (configuration not stated): -9.73%; for `CCc1ccc(C(=O)NCCCC2(C3OCCO3)CCOCC2)cc1`: 15.6%. For `CC(C)NC(=O)C1CCN(C(C)C(=O)N2CCc3sccc3C2)CC1` (configuration not stated), the cytotoxicity at 10 µM came out at 5.52%.

As to `COCCN1CCN(S(C)(=O)=O)Cc2cccnc21`, the cytotoxicity at 10 µM was determined as 5.7%.

On to `O=C(c1ccco1)N1CCO[C@@H]2CNCC[C@@H]2C1`, for which the cytotoxicity at 10 µM was -75.2%. On to `Cc1ncnc2c1CCN(C(=O)c1cccn1C)CC2`, for which the cytotoxicity at 10 µM was -75.1%.

Take `CC(C)c1nc(CN(C)C(=O)CCS(=O)(=O)c2ccccc2)no1`: the cytotoxicity at 10 µM is -20.3%. With `Cc1ncsc1CCN(C)C(=O)c1ccc(Cn2cnnn2)cc1`, the cytotoxicity at 10 µM was -9.17%. The value for `CCC(OC)C(=O)NCC1CCN(c2cnn(C)c(=O)c2)CC1` (configuration not stated) was 7.35%. With `CN1CC2(CCCN(C(=O)c3cnc4ccc(F)cc4c3O)C2)OC1=O` (configuration not stated), the cytotoxicity at 10 µM was determined as 6.25%. As for `OC1CCN(CCCn2ccnc2-c2c[nH]cn2)CC1`, the cytotoxicity at 10 µM was -1.57%. The same measure for `O=c1c(CN2CCOCC2)coc2ccc(Cl)cc12`: -3.73%. As for `Cn1c(Cn2ccnc2)nnc1C1CCCN(CC(C)(C)C)C1` (configuration not stated), the cytotoxicity at 10 µM was determined as 3.89%.

Consider `C/C=C(\C)CN1C[C@H](c2cccc(OC)c2)[C@@H](N)C1`, for which the cytotoxicity at 10 µM amounted to 3.49%.

`CCC(O)CNC(=O)C1(N(C)Cc2ccccc2)Cc2ccccc2C1` (configuration not stated): the cytotoxicity at 10 µM was 7.62%.

Turning to `Cc1nc(O)c2nnn(C[C@H]3CCCN3C(=O)CCC3CCCC3)c2n1`, the cytotoxicity at 10 µM was 5.02%. Regarding `Cc1nc(CN2CCCC(c3cc(C(N)=O)[nH]n3)C2)oc1C` (configuration not stated), the cytotoxicity at 10 µM was -31.2%.

Regarding `CCC1c2ccsc2CCN1C(=O)NCc1ccnc(N(C)C)c1` (configuration not stated), the cytotoxicity at 10 µM was -11.9%. Take `CS(=O)(=O)NCC1CCCN(C(=O)CCCc2ccccc2)C1` (configuration not stated): the cytotoxicity at 10 µM was -2.78%. Regarding `Cc1nc(C)n(CC2CCCN(CC(=O)Nc3ccncc3)C2)n1` (configuration not stated), the cytotoxicity at 10 µM is -5.75%. As to `Cc1cc(NC(=O)NCC(CC(C)C)N2CCOCC2)n(C)n1` (configuration not stated), the cytotoxicity at 10 µM was -15%.

Take `Cc1ccc(-c2nc(CN3CCCC3Cn3cncn3)co2)cc1` (configuration not stated): the cytotoxicity at 10 µM was -7.29%. The same measure for `CC(O)CN1CCN(C(=O)c2cccn2Cc2ccccc2)CC1` (configuration not stated): -8.87%.

For `CCn1c(CNCC2CCCN2c2cccnn2)nc2ccccc21` (configuration not stated), the cytotoxicity at 10 µM was -10.2%. For `O=C(NCCNc1ncccn1)N1CCCC1`, the cytotoxicity at 10 µM was -12.8%. Take `O=C(NCc1cccnc1-n1cncn1)c1ccc2c(c1)CCO2`: the cytotoxicity at 10 µM was -14.2%. In the case of `Cc1ncc(C(=O)NCCNc2ncccc2C#N)s1`, the cytotoxicity at 10 µM was -8.18%.

As for `Cc1nc(CN(C)C2CCN(CCCOc3ccc(F)cc3)C2)no1` (configuration not stated), the cytotoxicity at 10 µM is -8.27%. On to `CCc1nc(CN(C)C2CCN(CCOc3ccccc3)C2)no1` (configuration not stated), for which the cytotoxicity at 10 µM is -34.6%. Regarding `CCn1c(CN2CCCN(C(=O)OC)CC2)nc2c(F)cccc21`, the cytotoxicity at 10 µM is -8.6%. Regarding `O=C(Cc1ccc2c(c1)OCCO2)NC1CCCC1`, the cytotoxicity at 10 µM is -3.07%. Regarding `Cc1ccc(-c2nc(CN3CCc4nn(C)c(=O)cc4C3)co2)cc1`, the cytotoxicity at 10 µM was -11.6%. Take `CCN1CCn2c(C)cnc2C12CCN(C(=O)CC(C)C)CC2`: the cytotoxicity at 10 µM is -5.93%.

`CCOC(=O)[C@]12CCCN(Cc3ccco3)C[C@H]1CN(CCN(C)C)C2`: the cytotoxicity at 10 µM is -17.9%.

For the compound `COCc1cnc2n1CCN(Cc1cccnc1)C2C` (configuration not stated), the cytotoxicity at 10 µM was -8.79%.

Consider `CCC(=O)N1CC[C@H]2[C@H](C[C@@H](CN3CCCC3)N2c2nccs2)C1`, for which the cytotoxicity at 10 µM worked out at 10.2%.
